Experimental data from publication PMC6868880 (ACS Omega, 2019).
In brackets after ≈: the same amount, converted by molar mass. Read-outs that look alike come from different tables or passages of the source. Where no end group is shown, it is not given here.

Key:
Trichophyton rubrum = assay: MIC, filamentous fungi, Trichophyton rubrum; assay type: cell-based; conditions: ATCC28189, read-out: MIC Tr
In short: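 T. rubrum ATCC 28189 was grown on potato dextrose agar, and inocula were prepared in RPMI 1640 medium. MIC was determined following CLSI M38-A2 for filamentous fungi.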

Escherichia coli = assay: MIC determination against bacteria; assay type: cell-based; conditions: read-out: MIC Ec
Candida albicans [1] = conditions: cited from earlier work
Candida auris = assay: MIC, broth microdilution, Candida auris; assay type: cell-based; conditions: Table 5; CLSI M27-A3 with modifications, Lambert–Pearson plot; DSMZ-No. 21092
In short: (§1)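 Yeasts were precultured in liquid YPD at 37 °C, 70 rpm, for 24 hours. MIC was determined by CLSI M27-A3 broth microdilution, modified for turbidimetric detection. The assay used MOPS-buffered RPMI 1640 without sodium bicarbonate, with cell density read at 600 nm. MIC was derived from a Lambert–Pearson plot of cell density.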

Candida parapsilosis = assay: MIC, broth microdilution, Candida parapsilosis; assay type: cell-based; conditions: Table 5; CLSI M27-A3 with modifications, Lambert–Pearson plot; ATCC 22019
In short: as §1

Listeria monocytogenes = assay: MIC determination, Listeria monocytogenes; assay type: cell-based; conditions: Table 5; Mueller Hinton broth, CLSI M7A9 with modifications, triplicate; ATCC BAA-679/EGD-e
In short: (§2)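 Bacteria pre-cultured overnight at 37 °C/5% CO2 in culture medium as inoculum. MIC of test peptides determined by broth dilution in Mueller Hinton broth following CLSI M7A9 with modifications for bacteria. All tests run in triplicate.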

rabbit erythrocytes = conditions: cited from earlier work
human erythrocytes = conditions: cited from earlier work
Candida albicans [2] = assay: MIC, broth microdilution, Candida albicans; assay type: cell-based; conditions: Table 5; CLSI M27-A3 with modifications, Lambert–Pearson plot; ATCC 24433
In short: as §1

mammalian cell line = conditions: in vitro; cited from earlier work
Pseudomonas aeruginosa = assay: MIC determination, Pseudomonas aeruginosa; assay type: cell-based; conditions: Table 5; Mueller Hinton broth, CLSI M7A9 with modifications, triplicate; ATCC 27853
In short: as §2

`C[C@@H]1[C@H](O)[C@@H](C)/C=C/C=C/C=C/C=C/C=C/C=C/C=C/[C@H](O[C@@H]2O[C@H](C)[C@@H](O)[C@H](N)[C@@H]2O)C[C@@H]2O[C@](O)(C[C@@H](O)C[C@@H](O)[C@H](O)CC[C@@H](O)C[C@@H](O)CC(=O)O[C@H]1C)C[C@H](O)[C@H]2C(=O)O` [amphotericin B] gave an MIC (Trichophyton rubrum) of 0.125 µg/mL (≈ 0.135 µM).
Compound `CC1(C)S[C@@H]2[C@H](NC(=O)[C@H](N)c3ccccc3)C(=O)N2[C@H]1C(=O)O` [ampicillin] has an MIC (Escherichia coli) of 0.195 µg/mL (≈ 0.559 µM).
In the case of `OC(Cn1cncn1)(Cn1cncn1)c1ccc(F)cc1F` [fluconazole], the MIC (Candida albicans [1]; against Candida albicans) is given as 8 to 16 µg/mL.
For SRSELIVHQRLF-NH2 [Cm-p5], the “MIC C. auris” value (Candida auris) was 11 µg/mL, the “MIC C. parapsilosis” value (Candida parapsilosis) was 32 µg/mL and the “MIC Listeria monocytogenes” value (Listeria monocytogenes) was >100 µg/mL. The hemolytic activity (rabbit erythrocytes) was “nonhemolytic”, the hemolytic activity (human erythrocytes) was “nonhemolytic” and the “MIC C. albicans” value (Candida albicans [2]) was 10 µg/mL. The “toxicity against a mammalian cell line” value (mammalian cell line) was “did not exhibit any toxicity”, the “MIC Pseudomonas aeruginosa” value (Pseudomonas aeruginosa) was >100 µg/mL and the MIC (Candida albicans [1]; against C. albicans, native peptide) was 10 µg/mL. The “fungistatic action, concentration range” value (Candida albicans [1]; against Candida albicans) was 10 to 40 µg/mL.
